Compound activity: PubChem, The Scripps Research Institute Molecular Screening Center
CHO parental Ca – counter-screen: ATP calcium response change in parental CHO cells. 0.63% of 330,000 active. parental CHO-K1, ATP-induced calcium, Fluo-8 fluorescence. inhibition, % at 5.6 µM;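 active means inhibition above that plate's mean sample inhibition plus 3 SD, cut at about 26% in these data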;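 further: 0% = ATP-challenged DMSO wells and 100% = DMSO wells without ATP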
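Test system: untransfected parental CHO cell line. Compound: one dose, 5.6 µM nominal. Detection: intracellular calcium via Fluo-8 no-wash fluorescent dye. Measure: % inhibition. Benchmarks: ATP-challenged DMSO wells low, unchallenged DMSO wells high.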
OX1R antag-1 – OX1R (human) antagonism | O43613 | OX1R-expressing cells, FRET antagonist read-out | inhibition, % at 6.6 µM | 1.8% of 330,000 active | AID 485270; in the data active means inhibition mostly above about 38%, no sharp cut-off; inactive means mostly below about 40%;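 further: 0% = agonist challenge alone and 100% = reference antagonist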
GPR7 antag – blocks human GPR7 receptor signaling | AID 1861 | inhibition, % at 4.4 µM | 1.1% of 290,000 active | P48145 | GPR7-expressing cells, fluorescence antagonist assay; in the data active means inhibition above about 16%, passing the limit was not always enough;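 further: cells stimulated with the agonist NPW; 0% = agonist with vehicle and 100% = vehicle without agonist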
Target sequence (P48145 whole entry, looked up): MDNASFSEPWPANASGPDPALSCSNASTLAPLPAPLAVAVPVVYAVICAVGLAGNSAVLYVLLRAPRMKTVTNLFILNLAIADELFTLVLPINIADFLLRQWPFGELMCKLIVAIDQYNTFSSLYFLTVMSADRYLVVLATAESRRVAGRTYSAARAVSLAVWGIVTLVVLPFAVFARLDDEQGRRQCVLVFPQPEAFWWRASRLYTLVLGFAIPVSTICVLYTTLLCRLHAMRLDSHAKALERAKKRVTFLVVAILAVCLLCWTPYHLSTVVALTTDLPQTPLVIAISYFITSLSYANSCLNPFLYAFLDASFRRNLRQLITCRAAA
OX1R antag-2 – antagonists of human orexin 1 receptor. O43613. inhibition, % at 5 µM. 0.43% of 330,000 active. CHO/OX1R cells, Fluo-8 calcium fluorescence, orexin A;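 active means inhibition above its plate's threshold, mean inhibition of all tested compounds on the plate plus 3 SD, cut at about 37% in these data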;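 further: 0% = orexin A challenge wells and 100% = SB-334867-A antagonist wells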
GalR3 antag – blocks the human galanin receptor 3; 0.44% of 360,000 active; AID 651719; O60755; HEK293 GalR3-CNG cAMP membrane potential fluorescence; galR3 body fused to GalR1 C-terminus; inhibition, % at 3 µM;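 active means inhibition above the screen-wide average plus 3 SD, cut at about 13% in these data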;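 further: forskolin and galanin both at EC90 stimulate the cells; cAMP rise reported by CNG channel membrane potential dye signal; 0% = forskolin plus galanin with DMSO and 100% = forskolin alone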
Target sequence (O60755 1-299 limits assumed): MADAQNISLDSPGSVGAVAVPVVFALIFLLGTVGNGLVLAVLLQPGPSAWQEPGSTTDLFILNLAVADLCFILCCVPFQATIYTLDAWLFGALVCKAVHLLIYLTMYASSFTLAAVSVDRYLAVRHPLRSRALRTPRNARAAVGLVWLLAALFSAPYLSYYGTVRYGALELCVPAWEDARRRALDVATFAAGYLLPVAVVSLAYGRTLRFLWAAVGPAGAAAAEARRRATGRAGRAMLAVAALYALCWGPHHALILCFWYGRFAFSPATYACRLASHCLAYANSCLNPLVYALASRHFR
GPR7 antag conf – confirmation of human GPR7 antagonists; shares compounds with GPR7 antag; GPR7-expressing cells, calcium fluorescence antagonist mode; inhibition, % at 4.4 µM; 52% of 2,400 active; in the data active means inhibition above about 24%;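 further: stimulated with the GPR7 agonist NPW; 0% = agonist plus vehicle and 100% = vehicle alone without agonist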
MCHR1 antagonist – antagonizes human MCHR1, a GPR7 antagonist counter-screen | shares compounds with GPR7 antag | MCHR1-expressing cells, fluorescence antagonist assay | inhibition, % at 4.4 µM | 62% of 2,400 active | AID 2148; in the data active means inhibition above about 22%;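 further: 0% = vehicle with agonist and 100% = vehicle without agonist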
The depositor's hits bear a star; . = no result shown. The list is not random: actives were taken first. Their share in the collection is about 3.1%.

SMILES	CHO parental Ca	OX1R antag-1	GPR7 antag	OX1R antag-2	GalR3 antag	GPR7 antag conf	MCHR1 antagonist
O=C(CSc1ccc([N+](=O)[O-])cn1)Nc1nccs1	-6	39	-5	-3	-7	.	.
Cc1cc(Cl)cc(C)c1OCCOCCNCc1ccccc1	-7	-5	27*	-26	-12	35*	28*
CC(=O)NCCn1c(SCc2cc(F)ccc2F)nc2ccccc2c1=O	-9	19	33*	-12	-4	-5	-3
CCn1c(SCC(=O)N(C)CC(=O)Nc2ccc(F)c(F)c2F)nnc1-c1ccco1	-13	20	-9	-19	10	.	.
O=C(Nc1nnc(-c2ccccc2Cl)o1)c1ccco1	-1	10	-5	-5	-5	.	.
COC(=O)c1ccc(-c2nc3cc(N)ccc3o2)cc1	-12	17	61*	-18	-2	-12	18
COc1ccc(C(CNC(=O)c2ccc(S(=O)(=O)Nc3ccc(F)cc3)cc2)N(C)C)cc1 (centres undefined)	2	19	54*	-2	-10	51*	49*
CCCn1c(=O)c(C(=O)Nc2ccccc2N)c(O)c2ccccc21	.	.	.	.	-1	.	.
Cc1c(C(=O)N2CCCCC2C)sc2ncnc(N3CCc4ccccc4C3)c12 (centres undefined)	-31	25	27*	-52	-7	20	35*
Cc1ccc(C)c(-n2c3nc(=O)[nH]c(=O)c-3cc3cc([N+](=O)[O-])ccc32)c1	8	44	22*	-1	-1	42*	43*
CC(C)(C)c1ccc(C(=O)Nc2c3c(nn2C(C)(C)C)CS(=O)(=O)C3)cc1	3	7	26*	-6	-2	15	23*
Cc1ccc(Cl)cc1NC(=O)c1cc2ccccc2cc1O	58*	65	25*	46*	2	54*	53*
CC1CN(S(=O)(=O)c2cc(C(=O)NCc3ccncc3)ccc2Cl)CC(C)O1 (centres undefined)	-12	5	.	-30	-2	.	.
COc1ccc(-c2cc(C(F)F)n3ncc(C(=O)N4CCc5ccccc54)c3n2)cc1	-17	10	-8	-37	1	.	.
O=C1C2C3c4ccccc4C(c4ccccc43)C2c2nc3ccccc3n21 (centres undefined)	-19	17	22*	-29	-7	8	32*
CC(=O)c1ccc(NC(=O)Nc2ccc(Cl)cc2)cc1	-6	27	18	33	-3	.	.
O=C(CCc1ccccc1)N1CCN(c2ccc([N+](=O)[O-])cc2)CC1	3	24	26*	8	-8	37*	37*
Cn1cc(CNCc2cn[nH]c2-c2ccc(F)cc2)c(-c2ccc3c(c2)OCCO3)n1	-9	10	-1	-30	-6	.	.
Cc1cccc(NC(=S)NC2CC3C=CC2C3)c1 (centres undefined)	4	12	-11	5	-3	.	.
O=[N+]([O-])c1ccccc1S(=O)(=O)N1CCN(c2ccccn2)CC1	-2	-2	0	-16	-7	.	.
COC(=O)c1ccc(CN2C(=O)NC3(CCCCC3)C2=O)cc1	-5	8	0	-11	0	.	.
COc1ccc(Nc2nnc(-c3ccc(O)cc3)c3ccccc23)cc1	6	14	61*	-7	-3	71*	74*
O=[N+]([O-])c1ccc(N2CCN(c3ccc(F)cc3)CC2)cc1	18	5	44*	10	-10	23	37*
COc1cc2ccccc2cc1C(=O)N(CCN(C)C)c1nc2ccc(Br)cc2s1	-18	23	26*	-5	0	29*	36*
COc1c(O)cccc1[C@H](O)C1CCN(CCc2ccc(F)cc2)CC1	-3	6	.	-5	-4	.	.
SMILES	CHO parental Ca	OX1R antag-1	GPR7 antag	OX1R antag-2	GalR3 antag	GPR7 antag conf	MCHR1 antagonist
COc1cccc(C2=NOC(C(=O)NC(C)C)C2)c1 (centres undefined)	-7	11	26*	-17	-4	1	3
Cc1ccc(C(=O)NCc2ccc3c(c2)OCO3)o1	-18	2	28*	-15	-4	0	5
Cc1cc(C)nc(CCNC(=O)c2cc(COc3ccccc3)on2)n1	-10	18	27*	-8	-2	3	-1
CCN(CC)CCCN(C(=O)c1ccco1)c1nc(-c2ccc(Cl)cc2)cs1	-2	10	24*	-9	-16	31*	38*
COc1ccc(OCC(=O)Nc2c(C(=O)N(CCN(C)C)Cc3ccco3)oc3ccccc23)cc1	-3	20	28*	13	-3	23	35*
COCCN=C1N[C@@H](c2cccc(C(F)(F)F)c2)C(C(=O)OC)=C(C)N1Cc1ccccc1	-17	26	.	-28	-5	.	17
Cc1csc(NC(=O)c2ccc(C(=O)Nc3nc(C)cs3)cc2)n1	-5	-4	-6	-13	.	.	.
CC(=O)Nc1ccc(/C=N\NC(=O)CNS(=O)(=O)c2ccc([N+](=O)[O-])cc2)cc1	-1	35	12	1	-2	.	.
COc1ccc2o/c(=N/NC(=S)Nc3ccccc3)c(C(N)=O)cc2c1	.	.	10	.	.	.	.
CC1CC(C)CN(CCCNC(=O)C2CCCN(c3ncnc4c3nc3n4CCCCC3)C2)C1 (centres undefined)	-27	17	28*	-19	-5	-8	10
COc1ccc(CNC(=O)C2CCCN(S(=O)(=O)c3cnc[nH]3)C2)cc1 (centres undefined)	0	15	29*	-11	-3	-12	-8
Cc1ccc(CN2C(=O)c3ccccc3Sc3ccc(C(=O)NCCCN4CCOCC4)cc32)cc1	-11	14	29*	6	-10	40*	19
CCCCCc1c(C)nc(Nc2ccc(F)cc2)[nH]c1=O	6	14	11	-10	-4	.	.
CN(C1CCCCC1)S(=O)(=O)c1ccc(C(=O)N2CCN(c3nc4ccccc4s3)CC2)cc1	-10	6	22*	-17	5	17	44*
CCC(C)c1ccc(NC(=O)NCCN2CCCCC2)cc1 (centres undefined)	-11	14	32*	-17	-8	1	4
O=C(NCCCc1ccc(F)cc1)C1CCC(=O)N(CCCN2CCCC2=O)C1 (centres undefined)	-6	9	35*	-33	-7	-2	4
CC(=O)c1cc(CN2CCC(C(=O)Nc3ccc(-n4nc(C)cc4C)cc3)CC2)cs1	-19	8	-6	-23	1	.	.
Clc1ccc(Cn2nnc(-c3ccccc3)n2)cc1	-6	4	-4	-5	-2	.	.
CC(=O)Nc1ccc(S(=O)(=O)NCc2nc(-c3cccc(C)c3)no2)cc1	-8	16	24*	13	-4	0	0
c1csc(CNc2nc(-c3cccs3)nc3ccccc23)c1	-2	9	-20	-20	-4	.	.
